Measured values reported in ChEMBL document CHEMBL5360645, “Re-Exploring the Anthracycline Chemical Space for Better Anti-Cancer Compounds” (J Med Chem, 2023).
Active and inactive are the calls of the source. The calls are words filed in the database; no cut-off is given here.

Legend:
Assay type in all cases: functional, cell-based
[1] = system: K562; assay: Induction of DNA damage in human K562 cells assessed as increase in gammaH2AX at 1 to 5 uM for 2 hrs by Western blotting analysis; details: dose 1-5 µM
How it was run: (§1)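 K562 cells treated 2 h with drug (10 μM; also 1 and 5 μM), washed and lysed directly in SDS sample buffer. Lysates separated by SDS-PAGE and blotted to PVDF. Probed for γH2AX (1:1000) with β-actin loading control and IRDye 800CW anti-mouse secondary; infrared imaging. γH2AX normalized to actin. Etoposide was the positive control. At 10 μM: mean ± SD of three independent experiments.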

[2] = system: K562; assay: Induction of DNA damage in human K562 cells assessed as DNA double strand break measured by constant gel field electrophoresis
How it was run: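 Double-strand breaks resolved by constant-field gel electrophoresis and quantified as broken DNA relative to total DNA. Etoposide was the positive control. Mean ± SD of three independent experiments.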

[3] = system: K562; assay: Induction of DNA damage in human K562 cells assessed as increase in gammaH2AX at 10 uM for 2 hrs by Western blotting analysis; how it was run: as §1
[4] = system: U2OS; assay: Cytotoxicity against human U2OS cells incubated for 2 hrs by cell titre blue viability assay
[5] = system: MEL-JUSO; assay: Cytotoxicity against human MEL-JUSO cells incubated for 2 hrs by cell titre blue viability assay
[6] = system: K562; assay: Cytotoxicity against human K562 cells incubated for 2 hrs by cell titre blue viability assay; details: K562, 2 h
How it was run: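 Viability read by CellTiter-Blue, normalized to untreated control and background-corrected. Media: K562 RPMI-1640, MelJuSo IMDM, U2OS DMEM, each with 8% FCS; 5% CO2, 37 °C.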

[7] = system: MEL-JUSO; assay: Effect of chromatin damage activity in human MEL-JUSO cells stably expressing PAGFPH2A assessed as histone eviction measured upto 60 mins measured by confocal microscopic analysis

Row | SMILES | Activity [1] | Activity [2] | Activity [3] | IC50 [4] [nM] | IC50 [5] [nM] | IC50 [6] [nM] | Activity [7]
1 | CC(=O)[C@]1(O)Cc2c(O)c3c(c(O)c2[C@@H](O[C@H]2C[C@H](N(C)C)[C@H](O[C@H]4C[C@H](O)[C@H](O[C@H]5CCC(=O)[C@H](C)O5)[C@H](C)O4)[C@H](C)O2)C1)C(=O)c1ccccc1C3=O | inactive | inactive | inactive | 12 | 8 | 20 | 
2 | COc1cccc2c1C(=O)c1c(O)c3c(c(O)c1C2=O)C[C@@](O)(C(=O)CO)C[C@@H]3O[C@H]1C[C@H](N2CCC2)[C@H](O)[C@H](C)O1 | inactive | inactive | inactive | 159 | 297 | 379 | Active
3 | COc1cccc2c1C(=O)c1c(O)c3c(c(O)c1C2=O)C[C@@](O)(C(=O)CO)C[C@@H]3O[C@H]1C[C@H](N2CCCC2)[C@H](O)[C@H](C)O1 | inactive | inactive | inactive | 122 | 73 | 172 | Active
4 | CC(=O)[C@]1(O)Cc2c(O)c3c(c(O)c2[C@@H](O[C@H]2C[C@H](N)[C@H](O[C@H]4C[C@H](O)[C@H](O[C@H]5CCC(=O)[C@H](C)O5)[C@H](C)O4)[C@H](C)O2)C1)C(=O)c1ccccc1C3=O | Active | Active | Active | 376 | 680 | 230 | 
5 | CC[C@]1(O)Cc2c(O)c3c(c(O)c2[C@@H](O[C@H]2C[C@H](N)[C@H](O)[C@H](C)O2)C1)C(=O)c1c(OC)cccc1C3=O | Active | Active | Active | 237 | 372 | 42 | 
6 | COc1cccc2c1C(=O)c1c(O)c3c(c(O)c1C2=O)C[C@@](O)(CCO)C[C@@H]3O[C@H]1C[C@H](N(C)C)[C@H](O)[C@H](C)O1 | inactive | inactive | inactive | 4210 | 2870 | 1620 | Active
7 | CC[C@@]1(O)C[C@H](O[C@H]2C[C@H](N(C)C)[C@H](O[C@H]3C[C@H](O)[C@H](O[C@H]4CCC(=O)[C@H](C)O4)[C@H](C)O3)[C@H](C)O2)c2c(cc3c(c2O)C(=O)c2c(O)cccc2C3=O)[C@H]1C(=O)OC [ACLARUBICIN] | inactive | inactive | inactive | 209 | 99 | 31 | 
8 | COc1cccc2c1C(=O)c1c(O)c3c(c(O)c1C2=O)C[C@@](O)(C(=O)CO)C[C@@H]3O[C@H]1C[C@H](N(C)C)[C@H](O[C@H]2C[C@H](O)[C@H](O[C@H]3CCC(=O)[C@H](C)O3)[C@H](C)O2)[C@H](C)O1 (single isomer, unassigned) | inactive | inactive | inactive | 11 |  | 19 | Active
9 | COc1cccc2c1C(=O)c1c(O)c3c(c(O)c1C2=O)C[C@@](O)(C(=O)CO)C[C@@H]3O[C@H]1C[C@H](O)[C@H](N(C)C)[C@H](C)O1 |  |  |  | 285 | 433 | 129 | Active
10 | COc1cccc2c1C(=O)c1c(O)c3c(c(O)c1C2=O)C[C@@](O)(C(C)=O)C[C@@H]3O[C@H]1C[C@H](N)[C@H](O)[C@H](C)O1 [DAUNORUBICIN] |  |  |  | 61 | 286 |  | 
11 | COc1cccc2c1C(=O)c1c(O)c3c(c(O)c1C2=O)C[C@@](O)(C(=O)CO)C[C@@H]3O[C@H]1CC[C@H](O)[C@H](C)O1 | Active | Active | Active | 10000 | 2430 | 1620 | Active
12 | CC(=O)[C@]1(O)Cc2c(O)c3c(c(O)c2[C@@H](O[C@H]2C[C@H](N)[C@H](O)[C@H](C)O2)C1)C(=O)c1ccccc1C3=O [IDARUBICIN] |  |  |  | 24 | 89 |  | 
13 | COc1cccc2c1C(=O)c1c(O)c3c(c(O)c1C2=O)C[C@@](O)(C(=O)CO)C[C@@H]3O[C@H]1C[C@H](O)[C@H](N)[C@H](C)O1 | Active | Active | Active | 1120 | 998 | 381 | 
14 | COc1cccc2c1C(=O)c1c(O)c3c(c(O)c1C2=O)C[C@@](O)(C(=O)CO)C[C@@H]3O[C@H]1C[C@H](N2CCOCC2)[C@H](O)[C@H](C)O1 | inactive | inactive | inactive | 77 | 51 | 64 | Active
15 | COc1cccc2c1C(=O)c1c(O)c3c(c(O)c1C2=O)C[C@@](O)(CCO)C[C@@H]3O[C@H]1C[C@H](N)[C@H](O)[C@H](C)O1 [13-DEOXYDOXORUBICIN] | Active | Active | Active | 891 | 1150 | 1790 | 
16 | COc1cccc2c1C(=O)c1c(O)c3c(c(O)c1C2=O)C[C@@](O)(C(=O)CO)C[C@@H]3O[C@H]1C[C@H](N2CCCCC2)[C@H](O)[C@H](C)O1 | inactive | inactive | inactive | 105 | 78 | 195 | Active
17 | CC[C@@]1(O)C[C@H](O[C@H]2C[C@H](N)[C@H](O)[C@H](C)O2)c2c(O)c3c(c(O)c2[C@H]1C(=O)OC)C(=O)c1cccc(O)c1C3=O | Active | Active | Active | 10000 | 4290 | 5320 | 
18 | CC[C@@]1(O)C[C@H](O[C@H]2C[C@H](N(C)C)[C@H](O)[C@H](C)O2)c2c(O)c3c(c(O)c2[C@H]1C(=O)OC)C(=O)c1cccc(O)c1C3=O | inactive | inactive | inactive | 1130 | 835 | 1100 | 
19 | COc1cccc2c1C(=O)c1c(O)c3c(c(O)c1C2=O)C[C@@](O)(C(=O)CO)C[C@@H]3O[C@H]1C[C@H](N)[C@H](O)[C@H](C)O1 [DOXORUBICIN] |  |  |  | 339 | 523 |  | Active
20 | COc1cccc2c1C(=O)c1c(O)c3c(c(O)c1C2=O)C[C@@](O)(C(=O)CO)C[C@@H]3O[C@H]1C[C@H](N=[N+]=[N-])[C@H](O)[C@H](C)O1 | Active | Active | Active | 10000 | 1220 | 84 | Active
21 | COc1cccc2c1C(=O)c1c(O)c3c(c(O)c1C2=O)C[C@@](O)(C(=O)CO)C[C@@H]3O[C@H]1C[C@H](O)[C@H](O)[C@H](C)O1 [HYDROXYRUBICIN] | Active | Active | Active | 6790 | 1900 | 856 | Active
22 | CC[C@]1(O)Cc2c(O)c3c(c(O)c2[C@@H](O[C@H]2C[C@H](N(C)C)[C@H](O)[C@H](C)O2)C1)C(=O)c1c(OC)cccc1C3=O | inactive | inactive | inactive | 1360 | 1810 | 1180 | Active
